Each block holds one molecule with its values, some of them ahead of it. The source made the active and inactive calls. No cut-off for these calls is given here.
What was measured:
[1] = Modulation of gamma-secretase
CHO [2] = test: Modulation of gamma-secretase in CHO cells overexpressing APP V717 mutant assessed as effect on amyloid beta40 level after 17 hrs by ELISA; type: cell-based; settings: Cricetulus griseus
Procedure, shortened: (§1)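 CHO cells overexpressing APP V717F; Aβ42, Aβ40 and Aβ38 quantified together in each well by multiplex Aβ ELISA. EC50 is the mean of at least two determinations.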

[3] = Drug uptake in CF1 mouse brain at 50 mg/kg, po after 4 hrs; type: ADME, organism-based; design: dose 50 mg/kg, route oral; settings: read-out: Drug uptake
Procedure, shortened: (§2)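 Wild-type CF-1 mice received a single oral dose as a solution in ethanol:propylene glycol:10% solutol (1:1:8). Animals were sacrificed 4 h after dosing. Brain and plasma were collected for drug concentration and Aβ levels. Aβ change was expressed relative to vehicle-treated controls.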

[4] = Plasma concentration in CF1 mouse at 50 mg/kg, po after 4 hrs; type: ADME, organism-based; design: dose 50 mg/kg, route oral
Procedure, shortened: (§3)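 Wild-type (CF-1) mice given compound orally as a solution in ethanol:propylene glycol:10% solutol (1:1:8). Animals sacrificed 4 h post-dose; brain and plasma collected for drug exposure and Aβ levels.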

Mus musculus [5] = test: Antialzheimer activity in CF1 mouse assessed as reduction in amyloid beta42 level in brain at 50 mg/kg, po after 4 hrs by ELISA; type: functional; design: scale not given: the % may be the effect or the level left; procedure, shortened: as §2
CHO [6] = test: (§4) Modulation of gamma-secretase in CHO cells overexpressing APP V717 mutant assessed as increase in amyloid beta38 level after 17 hrs by ELISA; type: cell-based; settings: Cricetulus griseus; procedure, shortened: as §1
[7] = Modulation of gamma-secretase in CHO cells overexpressing APP V717 mutant assessed as reduction in amyloid beta42 level after 17 hrs by ELISA; type: cell-based; settings: Cricetulus griseus; procedure, shortened: as §1
[8] = Ratio of tarenflurbil EC50 to compound EC50 for gamma-secretase
Mus musculus [9] = test: Antialzheimer activity in CF1 mouse assessed as reduction in amyloid beta 42 level in brain at 10 mg/kg, po; type: functional; design: scale not given: the % may be the effect or the level left; procedure, shortened: as §2
[10] = as §4; type: cell-based; settings: Cricetulus griseus; procedure, shortened: as §1
Plasma [11] = test: Plasma concentration in CF1 mouse at 10 mg/kg, po; type: ADME, organism-based; design: dose 10 mg/kg, route oral; settings: in vivo; procedure, shortened: as §3
Brain = test: Drug uptake in CF1 mouse brain at 10 mg/kg, po; type: ADME, organism-based; design: dose 10 mg/kg, route oral; settings: in vivo, read-out: Drug uptake; procedure, shortened: as §2
[12] = biological target: Voltage-gated inwardly rectifying potassium channel KCNH2 (Homo sapiens, UniProt Q12809); test: Inhibition of human ERG by patch clamp assay
Procedure, shortened: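 hERG was tested in an automated FastPatch patch-clamp assay, giving an EC50 readout.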

[13] = biological target: Prostaglandin G/H synthase 1 (Homo sapiens, UniProt P23219); test: Inhibition of COX1
Plasma [14] = test: Fraction unbound in human plasma; type: ADME, cell-free
Salmonella typhimurium = test: Mutagenicity in Salmonella typhimurium; type: toxicity, organism-based; settings: salmonella enterica subsp. enterica serovar typhimurium
[15] = biological target: T1, Prostaglandin G/H synthase 2 (Homo sapiens, UniProt P35354); test: Inhibition of COX2
T1 sequence (P35354 whole entry): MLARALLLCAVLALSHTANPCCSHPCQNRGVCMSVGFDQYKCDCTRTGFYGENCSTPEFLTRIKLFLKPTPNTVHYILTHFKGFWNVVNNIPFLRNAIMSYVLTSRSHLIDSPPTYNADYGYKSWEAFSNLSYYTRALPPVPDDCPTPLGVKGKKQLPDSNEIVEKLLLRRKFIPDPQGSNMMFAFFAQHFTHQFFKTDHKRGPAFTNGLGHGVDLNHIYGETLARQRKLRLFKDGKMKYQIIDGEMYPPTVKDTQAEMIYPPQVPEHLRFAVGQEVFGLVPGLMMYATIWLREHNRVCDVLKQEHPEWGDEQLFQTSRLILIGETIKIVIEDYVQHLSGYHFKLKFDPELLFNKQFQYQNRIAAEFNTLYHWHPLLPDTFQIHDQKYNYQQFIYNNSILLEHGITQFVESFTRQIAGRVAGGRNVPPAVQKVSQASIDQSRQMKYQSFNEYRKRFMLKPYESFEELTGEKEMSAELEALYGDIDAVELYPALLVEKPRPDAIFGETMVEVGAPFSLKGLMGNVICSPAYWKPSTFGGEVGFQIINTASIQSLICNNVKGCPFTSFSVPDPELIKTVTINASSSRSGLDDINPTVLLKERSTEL

Plasma [16] = test: Fraction unbound in rat plasma; type: ADME, cell-free
Cytochrome P450 1A2 = biological target: T2, Cytochrome P450 1A2 (Homo sapiens, UniProt P05177); test: Inhibition of human CYP1A2; type: ADME
T2 sequence (P05177 whole entry): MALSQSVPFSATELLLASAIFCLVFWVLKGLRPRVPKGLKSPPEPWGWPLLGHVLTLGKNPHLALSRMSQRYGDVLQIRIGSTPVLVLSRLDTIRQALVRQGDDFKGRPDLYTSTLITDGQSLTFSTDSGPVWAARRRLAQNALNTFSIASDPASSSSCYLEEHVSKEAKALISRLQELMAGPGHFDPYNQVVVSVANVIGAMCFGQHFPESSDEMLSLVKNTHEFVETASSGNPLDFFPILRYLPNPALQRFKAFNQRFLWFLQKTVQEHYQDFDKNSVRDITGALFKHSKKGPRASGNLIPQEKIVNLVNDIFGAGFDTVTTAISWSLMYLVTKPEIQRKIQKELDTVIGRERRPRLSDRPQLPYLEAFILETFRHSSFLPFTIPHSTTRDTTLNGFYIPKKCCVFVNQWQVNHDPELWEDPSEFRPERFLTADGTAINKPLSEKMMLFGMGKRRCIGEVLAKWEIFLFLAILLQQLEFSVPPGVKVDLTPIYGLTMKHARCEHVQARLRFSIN

Plasma [17] = test: Fraction unbound in mouse plasma; type: ADME, cell-free
Cynomolgus monkey = test: Antialzheimer activity in cynomolgus monkey assessed as reduction in amyloid beta 42 level in plasma at 10 mg/kg, po at 5 hrs; type: functional, Macaca fascicularis; design: scale not given: the % may be the effect or the level left
[18] = Apparent permeability across human Caco2 cells; type: ADME, cell-based; settings: Caco-2
Rattus norvegicus = test: Antialzheimer activity in Fischer rat assessed as reduction in amyloid beta 42 level in brain at 10 mg/kg, po; type: functional; design: scale not given: the % may be the effect or the level left
Cytochrome P450 2C19 = Cytochrome P450 2C19 (Homo sapiens, UniProt P33261); test: Inhibition of human CYP2C19; type: ADME
Cytochrome P450 2C9 = Cytochrome P450 2C9 (Homo sapiens, UniProt P11712); test: Inhibition of human CYP2C9; type: ADME
Gamma-secretase = test: Modulation of gamma-secretase in human H4 cells expressing wild type APP assessed as reduction in amyloid beta42 level; type: cell-based
Plasma [19] = test: Fraction unbound in monkey plasma; type: ADME, cell-free, Macaca mulatta; settings: rhesus monkey
Plasma [20] = test: Fraction unbound in dog plasma; type: ADME, cell-free, Canis lupus familiaris
Cytochrome P450 2D6 = Cytochrome P450 2D6 (Homo sapiens, UniProt P10635); test: Inhibition of human CYP2D6; type: ADME
[21] = Drug uptake in CF1 mouse brain at 30 mg/kg, po after 4 hrs; type: ADME, organism-based; design: dose 30 mg/kg, route oral; settings: read-out: Drug uptake; procedure, shortened: as §2
Mus musculus [22] = test: Antialzheimer activity in CF1 mouse assessed as reduction in amyloid beta42 level in brain at 30 mg/kg, po after 4 hrs by ELISA; type: functional; design: scale not given: the % may be the effect or the level left; procedure, shortened: as §2
[23] = Plasma concentration in CF1 mouse at 30 mg/kg, po after 4 hrs; type: ADME, organism-based; design: dose 30 mg/kg, route oral; procedure, shortened: as §3

Sequence of Voltage-gated inwardly rectifying potassium channel KCNH2 (Q12809 whole entry): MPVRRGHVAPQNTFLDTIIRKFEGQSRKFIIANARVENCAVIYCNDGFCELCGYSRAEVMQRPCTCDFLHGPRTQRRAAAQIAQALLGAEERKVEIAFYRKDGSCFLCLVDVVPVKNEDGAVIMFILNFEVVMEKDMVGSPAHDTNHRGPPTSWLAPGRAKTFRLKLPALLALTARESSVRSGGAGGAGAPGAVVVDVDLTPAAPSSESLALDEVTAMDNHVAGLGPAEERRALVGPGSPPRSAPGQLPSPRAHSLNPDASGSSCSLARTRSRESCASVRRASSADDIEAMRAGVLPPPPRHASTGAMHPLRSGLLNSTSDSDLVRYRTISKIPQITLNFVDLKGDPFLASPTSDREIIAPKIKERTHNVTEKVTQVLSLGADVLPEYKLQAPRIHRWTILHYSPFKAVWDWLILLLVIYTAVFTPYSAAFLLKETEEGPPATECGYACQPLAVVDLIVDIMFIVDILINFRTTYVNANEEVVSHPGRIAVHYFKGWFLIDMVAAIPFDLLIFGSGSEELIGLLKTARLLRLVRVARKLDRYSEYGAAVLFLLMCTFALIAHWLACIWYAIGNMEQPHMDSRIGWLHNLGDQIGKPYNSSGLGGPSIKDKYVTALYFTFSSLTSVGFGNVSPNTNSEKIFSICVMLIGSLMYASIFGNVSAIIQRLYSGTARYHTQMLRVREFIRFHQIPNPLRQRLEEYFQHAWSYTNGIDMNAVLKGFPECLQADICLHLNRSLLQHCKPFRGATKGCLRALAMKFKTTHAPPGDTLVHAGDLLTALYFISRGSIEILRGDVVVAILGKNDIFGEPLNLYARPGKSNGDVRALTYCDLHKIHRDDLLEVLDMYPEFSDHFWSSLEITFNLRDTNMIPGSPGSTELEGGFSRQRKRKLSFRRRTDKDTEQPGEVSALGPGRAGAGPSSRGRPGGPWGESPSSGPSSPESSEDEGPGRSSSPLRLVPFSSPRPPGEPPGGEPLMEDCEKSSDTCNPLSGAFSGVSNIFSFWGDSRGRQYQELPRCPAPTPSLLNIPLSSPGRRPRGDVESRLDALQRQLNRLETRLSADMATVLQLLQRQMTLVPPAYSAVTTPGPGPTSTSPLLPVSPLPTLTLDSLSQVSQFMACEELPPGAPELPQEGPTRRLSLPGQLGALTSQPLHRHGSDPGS
Sequence of Cytochrome P450 2C19 (P33261 whole entry): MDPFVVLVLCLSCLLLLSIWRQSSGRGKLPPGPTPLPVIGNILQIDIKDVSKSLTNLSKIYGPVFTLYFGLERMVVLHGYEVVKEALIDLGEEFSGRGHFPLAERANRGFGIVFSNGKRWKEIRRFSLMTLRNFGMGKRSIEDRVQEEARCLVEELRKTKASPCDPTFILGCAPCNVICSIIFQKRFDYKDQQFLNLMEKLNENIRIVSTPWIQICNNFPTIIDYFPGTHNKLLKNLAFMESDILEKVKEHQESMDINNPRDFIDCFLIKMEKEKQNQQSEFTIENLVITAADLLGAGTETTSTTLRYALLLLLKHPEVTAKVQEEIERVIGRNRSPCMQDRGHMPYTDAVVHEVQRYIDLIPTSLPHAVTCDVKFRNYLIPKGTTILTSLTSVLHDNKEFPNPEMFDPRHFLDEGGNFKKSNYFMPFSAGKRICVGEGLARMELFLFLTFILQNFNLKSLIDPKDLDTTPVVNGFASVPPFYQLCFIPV
Sequence of Cytochrome P450 2D6 (P10635 whole entry): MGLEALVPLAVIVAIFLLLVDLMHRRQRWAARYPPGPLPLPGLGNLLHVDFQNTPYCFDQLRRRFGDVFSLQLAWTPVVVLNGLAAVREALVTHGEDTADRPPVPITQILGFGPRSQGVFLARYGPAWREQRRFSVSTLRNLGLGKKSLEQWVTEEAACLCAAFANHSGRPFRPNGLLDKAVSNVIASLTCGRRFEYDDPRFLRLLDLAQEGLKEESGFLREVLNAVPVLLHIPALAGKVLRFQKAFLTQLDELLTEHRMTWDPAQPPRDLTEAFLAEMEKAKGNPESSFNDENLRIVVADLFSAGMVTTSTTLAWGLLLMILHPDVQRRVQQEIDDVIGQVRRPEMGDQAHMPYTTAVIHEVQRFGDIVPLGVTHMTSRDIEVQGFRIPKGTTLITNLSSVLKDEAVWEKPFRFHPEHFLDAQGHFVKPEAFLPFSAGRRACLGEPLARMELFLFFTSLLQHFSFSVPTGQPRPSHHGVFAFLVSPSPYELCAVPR
Sequence of Prostaglandin G/H synthase 1 (P23219 whole entry): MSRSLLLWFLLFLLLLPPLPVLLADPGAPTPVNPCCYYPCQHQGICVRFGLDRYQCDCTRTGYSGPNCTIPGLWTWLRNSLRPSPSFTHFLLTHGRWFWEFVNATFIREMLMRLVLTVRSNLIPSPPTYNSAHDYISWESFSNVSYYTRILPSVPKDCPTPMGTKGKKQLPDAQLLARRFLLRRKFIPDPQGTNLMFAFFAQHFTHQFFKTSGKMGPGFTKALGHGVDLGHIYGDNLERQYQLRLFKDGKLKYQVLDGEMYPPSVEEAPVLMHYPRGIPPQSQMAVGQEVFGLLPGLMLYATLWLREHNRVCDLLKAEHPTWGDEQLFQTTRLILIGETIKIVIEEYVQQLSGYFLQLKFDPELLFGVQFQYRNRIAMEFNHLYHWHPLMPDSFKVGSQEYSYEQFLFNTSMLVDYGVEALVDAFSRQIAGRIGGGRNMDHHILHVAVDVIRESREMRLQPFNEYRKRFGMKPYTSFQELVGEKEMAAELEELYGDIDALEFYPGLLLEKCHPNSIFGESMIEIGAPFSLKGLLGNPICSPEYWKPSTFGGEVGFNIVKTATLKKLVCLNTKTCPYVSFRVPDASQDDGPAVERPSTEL
Sequence of Cytochrome P450 2C9 (P11712 whole entry): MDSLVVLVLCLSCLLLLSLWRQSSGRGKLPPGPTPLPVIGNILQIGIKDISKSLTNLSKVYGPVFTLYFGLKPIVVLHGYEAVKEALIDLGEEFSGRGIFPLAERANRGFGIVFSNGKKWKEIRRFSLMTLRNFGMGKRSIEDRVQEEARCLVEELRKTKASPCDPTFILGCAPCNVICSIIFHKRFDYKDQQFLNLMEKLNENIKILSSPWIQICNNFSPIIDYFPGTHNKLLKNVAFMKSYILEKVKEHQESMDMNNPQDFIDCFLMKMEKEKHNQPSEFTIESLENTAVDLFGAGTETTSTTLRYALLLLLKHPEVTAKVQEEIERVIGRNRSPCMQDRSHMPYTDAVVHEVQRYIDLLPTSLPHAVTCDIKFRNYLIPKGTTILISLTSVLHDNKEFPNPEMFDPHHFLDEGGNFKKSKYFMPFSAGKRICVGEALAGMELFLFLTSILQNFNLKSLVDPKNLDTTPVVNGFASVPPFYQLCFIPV

SMILES: C[C@@H](C(=O)O)c1ccc(-c2ccccc2)c(F)c1 [TARENFLURBIL]
- EC50 [1]: 300 µM

SMILES: CC(C)CC(C(=O)O)c1ccc(C(c2ccc(F)cc2)N2CCCCC2)c(-c2ccc(C(F)(F)F)cc2)c1 (configuration not stated)
- Activity (CHO [2]): inactive
- concentration at 4 h [3]: 5.7 µM
- concentration at 4 h [4]: 32.2 µM
- Activity (Mus musculus [5]): 30%
- Activity (CHO [6]): Active
- EC50 [7]: 0.12 µM

SMILES: O=C(O)C1(c2ccc(-c3ccc(Cl)c(Cl)c3)c(F)c2)CC1
- EC50 [1]: 40 µM
- Ratio EC50 [8]: 7

SMILES: CC(C)CCN(Cc1ccc(CC(=O)O)cc1-c1ccc(C(F)(F)F)cc1)c1ccc(C(F)(F)F)cc1
- concentration at 4 h [3]: 0.6 µM
- EC50 [7]: 1 µM

More lines, main results first:

- EC50 [10]: 0.11 µM
- concentration (Plasma [11]): 7.4 µM
- concentration (Brain): 6.6 µM
- EC50 [7]: 0.15 µM
SMILES: CC1CCN([C@@H](c2ccc(F)cc2)c2ccc([C@H](C)C(=O)O)cc2-c2ccc(C(F)(F)F)cc2)CC1
- Activity (CHO [2]): inactive
- Activity (Mus musculus [9]): 38%
- EC50 [12]: 4.6 µM

- IC50 [13]: 35 µM
- Fu (Plasma [14]): < 0.1%
- IC50 [15]: 27 µM
- Fu (Plasma [16]): < 0.1%
- IC50 (Cytochrome P450 1A2): > 35 µM
- Fu (Plasma [17]): < 0.1%
- EC50 [10]: 0.15 µM
- Papp [18]: 43.8 ×10⁻⁶ cm/s
- IC50 (Cytochrome P450 2C19): > 35 µM
- IC50 (Cytochrome P450 2C9): > 35 µM
- EC50 (Gamma-secretase): 0.07 µM
- concentration (Plasma [11]): 10 µM
- concentration (Brain): 4.6 µM
- Fu (Plasma [19]): < 0.1%
- Fu (Plasma [20]): < 0.1%
- EC50 [7]: 0.17 µM
- IC50 (Cytochrome P450 2D6): > 35 µM
SMILES: CC1CCN([C@H](c2ccc(F)cc2)c2ccc([C@@H](C)C(=O)O)cc2-c2ccc(C(F)(F)F)cc2)CC1
- Activity (Salmonella typhimurium): Non-toxic
- Activity (Mus musculus [9]): 40%
- Activity (Cynomolgus monkey): 30%
- Activity (Rattus norvegicus): 30%
- EC50 [12]: 15 µM

- concentration at 4 h [21]: 14.4 µM
- concentration at 4 h [23]: 21.7 µM
- EC50 [7]: 0.18 µM
SMILES: CC(C(=O)O)c1ccc(C(c2ccc(F)cc2)N2CCC(C(F)(F)F)CC2)c(-c2ccc(C(F)(F)F)cc2)c1 (configuration not stated)
- Activity (CHO [2]): inactive
- Activity (Mus musculus [22]): 40%
- Activity (CHO [6]): Active

- concentration at 4 h [3]: 7.4 µM
- concentration at 4 h [4]: 26 µM
- EC50 [7]: 1.1 µM
SMILES: O=C(O)Cc1ccc(C(c2ccc(F)cc2)N2CCC(C(F)(F)F)CC2)c(-c2ccc(C(F)(F)F)cc2)c1 (configuration not stated)
- Activity (CHO [2]): inactive
- Activity (Mus musculus [5]): 20%
- Activity (CHO [6]): Active

— ChEMBL document CHEMBL2146445, “Discovery of BIIB042, a Potent, Selective, and Orally Bioavailable γ-Secretase Modulator” (ACS Med Chem Lett, 2011)
